“Also recorded” adds a separate entry of the source. Values belong to the substance of their own block, whether it stands above or below them.
How the values were obtained:
MDA-MB-231 cells [1] = test: MTT cell viability / proliferation, MDA-MB-231; type: cell-based; conditions: 1 nM–100 μM, 24, 48 or 72 h, 0.04% FBS, Figure 3A
In short: (§1)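 Log-phase cells (DMEM, 10% FBS) are seeded at 5 × 10^3 cells/well for 24 h, then starved 12 h in 0.04% FBS medium. Serially diluted test peptide or scrambled peptide is added in the same medium. Viability is read by MTT at 24, 48 and 72 h. Mean ± SD of three independent experiments; one-way ANOVA versus 0 μM at each time.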

[2] = Body weight of nude mice, MDA-MB-231 model; type: in vivo, nude BALB/c mice; conditions: MDA-MB-231 nude mice; i.p. daily, 25 days; Figure 5F
In short: (§2)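 Female nude BALB/c mice, 4–6 weeks old, were randomised into five groups. Each received MDA-MB-231-tomato or HCC1937-tomato cells (7 × 106 in 100 μL PBS) s.c. into the left axilla. Serially diluted test peptide or scrambled peptide was given i.p. daily for 25 days. Body weight and tumor size were recorded every 3 days, with volume = length × width² × 0.5. IVIS imaging was done twice weekly. Tumors were weighed at sacrifice.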

HCC1937 cells [3] = test: Transwell invasion assay, HCC1937; type: cell-based; conditions: Matrigel-coated Transwell, 48 h, Figure S4
In short: (§3)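 Cells (2 × 104) were seeded in serum-free medium with serially diluted test peptide or scrambled peptide into Matrigel-coated upper Transwell chambers. The lower chamber held 10% FBS medium as chemoattractant. Incubation ran 48 h at 37°C, 5% CO2. Non-invaded cells were removed. Invaded cells were methanol-fixed for 10 min, stained with hematoxylin for 30 min, and counted. Three independent experiments, mean ± SD.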

GPR1 [4] = biological target: T1, GPR1 (Homo sapiens, UniProt P46091); test: Immunofluorescence colocalization of FITC-LRH7-G5 with GPR1; type: cell-based; conditions: breast cancer cells; 1 μM FITC-labeled peptide, 2 h at RT, confocal microscopy
T1 sequence (P46091 1-355): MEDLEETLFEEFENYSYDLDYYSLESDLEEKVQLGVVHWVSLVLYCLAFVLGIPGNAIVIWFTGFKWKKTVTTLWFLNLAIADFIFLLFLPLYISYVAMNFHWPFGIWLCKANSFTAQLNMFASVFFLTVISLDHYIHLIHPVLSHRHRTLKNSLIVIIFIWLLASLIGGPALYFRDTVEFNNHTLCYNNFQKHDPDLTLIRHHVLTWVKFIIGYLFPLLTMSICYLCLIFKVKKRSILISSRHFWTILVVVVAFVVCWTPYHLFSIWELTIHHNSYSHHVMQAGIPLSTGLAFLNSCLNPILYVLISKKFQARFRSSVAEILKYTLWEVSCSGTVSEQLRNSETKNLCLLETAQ

TNBC cells = test: Western blot of cell-cycle, apoptosis and invasion proteins; type: cell-based; conditions: immunoblot, Figure 4D
HCC1937 cells [5] = test: Transwell migration assay, HCC1937; type: cell-based; conditions: 12 h, Figure S4
MDA-MB-231 cells [6] = test: Apoptosis by Annexin V/PI flow cytometry; type: cell-based; conditions: 24, 48 or 72 h, Annexin V-FITC/PI, Figure 3D
In short: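 MDA-MB-231 cells were grown in DMEM with 10% FBS at 37°C and 5% CO2. They were treated with serial dilutions of test peptide or scrambled peptide, then stained with FITC-Annexin V and PI for flow cytometry. Annexin V+/PI− (early) plus Annexin V+/PI+ (late) cells were scored as apoptotic. Three independent experiments, mean ± SD, one-way ANOVA.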

MDA-MB-231 cells [7] = test: Transwell invasion assay, MDA-MB-231; type: cell-based; conditions: Matrigel-coated Transwell, 48 h, Figure 4
In short: as §3

tumor tissue [8] = test: TUNEL assay of tumor tissue; type: in vivo, nude BALB/c mice; conditions: Figure 6C
In short: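 Xenograft tumor tissue was fixed in 4% PFA overnight and paraffin-embedded. Apoptotic cells in sections were detected with a FragEL DNA fragmentation kit (TUNEL) and imaged at ×200. Tumors came from test peptide- or scrambled peptide-treated mice.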

MDA-MB-231 cells [9] = test: Cell-cycle distribution by flow cytometry; type: cell-based; conditions: 24, 48 or 72 h, PI staining, Figure 3C
In short: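 MDA-MB-231 cells (DMEM, 10% FBS, 37°C, 5% CO2) are treated with serially diluted test peptide for 24, 48 or 72 h. Cells are stained with propidium iodide for 30 min at room temperature in the dark. Flow cytometry gives the percentages in G0/G1, S and G2/M. Mean ± SD of three independent experiments; one-way ANOVA versus control phases.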

HEK293 pcDNA cells = test: Calcium mobilization assay, HEK293 pcDNA cells; type: cell-based; conditions: Fluo-4 NW, Figure 2D
In short: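 Stably transfected HEK293 cells carrying empty pcDNA3.0 vector (G418 resistance) served as the control line. Intracellular calcium was read with Fluo-4 NW dye following the kit protocol. Human recombinant chemerin was the agonist and test peptide the antagonist. Three independent experiments, mean ± SD.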

HCC1937 xenograft = HCC1937 xenograft in nude mice; type: in vivo, nude BALB/c mice; conditions: i.p. daily, 25 days, n=5
In short: as §2

MDA-MB-231 xenograft = MDA-MB-231 xenograft in nude mice; type: in vivo, nude BALB/c mice; conditions: MDA-MB-231 nude mice; i.p. daily, 25 days; n = 5–6 per group
In short: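 Female nude BALB/c mice, 4–6 weeks old, receive 7 × 10^6 MDA-MB-231-tomato cells in 100 μL PBS subcutaneously into the left axilla. Serially diluted test peptide or scrambled peptide is injected i.p. daily. Body weight and tumor size are recorded every 3 days, with volume = length × width² × 0.5, and IVIS bioluminescence is imaged twice weekly. Tumors are weighed at sacrifice; mean ± SD.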

MDA-MB-231 cells [10] = test: Transwell migration assay, MDA-MB-231; type: cell-based; conditions: 0.1 μM to 10 μM, 12 h, Figure 4
In short: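 Uncoated Transwell chambers were used. MDA-MB-231 cells were placed in the upper chamber in FBS-free medium with test peptide or scrambled peptide. The lower chamber held 10% FBS medium. Incubation ran 12 h at 37°C, 5% CO2. Unmigrated cells were wiped off. Migrated cells were methanol-fixed for 10 min, hematoxylin-stained for 30 min at RT, and counted by inverted microscopy. Three independent experiments, mean ± SD.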

GPR1 [11] = test: Calcium mobilization assay, GPR1-expressing cells; type: cell-based, human; conditions: Fluo-4 NW, Figure 2D
In short: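 HEK293 cells stably transfected with human GPR1 (pcDNA3.0 vector, G418 resistance), with empty-vector HEK293 as control, grown in DMEM with 10% FBS. […] Fluo-4 NW dye is used following the kit instructions. Reported as mean ± SD of three independent experiments.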

MDA-MB-231 cells [12] = test: Colony formation assay, MDA-MB-231; type: cell-based; conditions: 1 month of treatment, Figure 3B
In short: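 MDA-MB-231-tomato cells were seeded at 1 × 10^3 cells/well in 6-well plates. They were exposed to indicated concentrations of test peptide or scrambled peptide. Fluorescent colonies were counted under a fluorescence microscope.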

HCC1937 cells [13] = test: MTT cell viability / proliferation, HCC1937; type: cell-based; conditions: 1 nM–100 μM, 24, 48 or 72 h, 0.04% FBS, Figure 3A
In short: as §1

T47D cells = test: MTT cell viability / proliferation, T47D; type: cell-based; conditions: 1 nM–100 μM, 24, 48 or 72 h, 0.04% FBS, Figure 3A
In short: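 T47D cells were maintained in RPMI with 10% FBS. Log-phase cells were seeded at 5 × 10^3 cells/well for 24 h, then starved in 0.04% FBS medium for 12 h. Serial dilutions of test peptide or scrambled peptide in 0.04% FBS medium were added for 24, 48 and 72 h before MTT read-out. Three independent experiments, mean ± SD. One-way ANOVA versus 0 μM at each time point.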

[14] = Body weight of nude mice, HCC1937 model; type: in vivo, nude BALB/c mice; conditions: i.p. daily, 25 days, Figure S5E
In short: as §2

tumor tissue [15] = test: Histology/IHC of tumor tissue; type: in vivo, nude BALB/c mice
In short: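 Xenograft tumors were fixed in 4% PFA overnight, paraffin-embedded and sectioned. Sections were H&E-stained (×200, ×400) or immunostained for Ki-67, PCNA and vimentin using an IHC kit (×200). Groups were test peptide- or scrambled peptide-treated mice.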

GPR1 [16] = test: Phage clones binding to GPR1 by ELISA; parameters: species or system human; conditions: versus HEK293 pcDNA cells, Figure 2A
In short: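 A Ph.D.-7 library (diversity 2.8 × 109) was precleared, then panned for five rounds over stable GPR1-overexpressing HEK293 cells (2 × 10^5/well, seeded 24 h). Eluted clones were serially diluted and incubated with GPR1-overexpressing or empty-vector HEK293 cells. Phage ssDNA was then sequenced.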

PI3K/AKT pathway = test: Western blot of PI3K/AKT pathway; type: cell-based
GPR1 [17] = biological target: T1, GPR1; conditions: cited from earlier work
[18] = tested on: receptors CMKLR1 and GPR1; conditions: comparison of the two receptors; cited from earlier work
GPR1 [19] = test: cAMP assay; type: cell-based, human; conditions: 10 nM huChemerin, 10 μM forskolin, 30 min at 37°C; mean ± SD, three independent experiments
In short: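 Stable GPR1-transfected and empty-vector HEK293 cells are seeded at 5 × 10^3 cells/well for 24 h. Cells are then exposed to serial dilutions of test peptide alone, forskolin plus chemerin, or forskolin, chemerin and peptide combined. cAMP is measured with a commercial kit.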

[20] = Gi class of heterotrimeric G proteins

colocalization with GPR1 (GPR1 [4]): marked colocalization with GPR1
binding affinity of phage clones to GPR1 (GPR1 [16]): highest affinity
Substance: MPRLPPA [LRH7-G5]
effect on cell growth (MTT) (MDA-MB-231 cells [1]): significantly suppressed cell growth in a dose-dependent manner
mean body weight [2]: did not change significantly
effect on invasion (HCC1937 cells [3]): significantly suppressed
Bcl-2 level (TNBC cells; apoptosis regulator): decreased
Stat3 level (TNBC cells; apoptosis regulator): decreased
cyclin D level (TNBC cells; cell-cycle-related protein): decreased
MMP-2 level (TNBC cells; invasion-related): decreased
MMP-9 level (TNBC cells; invasion-related): decreased
N-cadherin level (TNBC cells; invasion-related): decreased
Snail level (TNBC cells; invasion-related): decreased
vimentin level (TNBC cells; invasion-related): decreased
effect on migration (HCC1937 cells [5]): significantly suppressed
induction of apoptosis (MDA-MB-231 cells [6]): induced their apoptosis
effect on invasion (MDA-MB-231 cells [7]): significantly suppressed
cellular apoptosis in tumor (TUNEL) (tumor tissue [8]): increase in cellular apoptosis; also recorded: induces apoptosis in tumors
cell-cycle arrest (MDA-MB-231 cells [9]): arrested MDA-MB-231 cells at the G0/G1 phase boundary
effect on calcium mobilization in HEK293 pcDNA cells (HEK293 pcDNA cells): did not affect
tumor volume (HCC1937 xenograft; compared with control group): markedly decreased
tumor weight (HCC1937 xenograft; compared with control group): markedly decreased
tumor growth (HCC1937 xenograft; dose-dependent, bioluminescence): substantially suppressed tumor growth
tumor burden (HCC1937 xenograft): reduced the tumor burden in a dose-dependent manner
tumor burden (MDA-MB-231 xenograft): reduced the tumor burden in a dose-dependent manner
effect on migration (MDA-MB-231 cells [10]): significantly suppressed; also recorded: decreased migration
effect on chemerin-induced calcium mobilization (GPR1 [11]): significantly decreased chemerin-induced calcium mobilization
effect on colony formation (MDA-MB-231 cells [12]): validated by colony formation assays
effect on cell growth (MTT) (HCC1937 cells [13]): significantly suppressed cell growth in a dose-dependent manner
effect on cell growth (MTT) (T47D cells): little effect
body weight [14]: did not affect body weight
tumor necrosis (H&E) (tumor tissue [15]; H&E staining, Figure 6A): exhibited cellular necrosis
tumor cell growth (Ki-67, PCNA, vimentin staining) (tumor tissue [15]; IHC staining of Ki-67, PCNA, and vimentin, Figure 6B): decreased cell growth
effect of peptide in coculture with AKT phosphorylation activator SC-79 (PI3K/AKT pathway; cocultured with SC-79): enhanced by the AKT agonist
effect of peptide in coculture with PI3K inhibitor wortmannin (PI3K/AKT pathway; cocultured with wortmannin): weakened by the PI3K inhibitor
phosphorylation of AKT (PI3K/AKT pathway; immunoblot): significantly decreased
phosphorylation of ERK (PI3K/AKT pathway; immunoblot): significantly decreased

Substance: chemerin: human recombinant chemerin, R&D Systems; chemokine-like adipokine, GPR1 ligand
cAMP accumulation on GPR1 activation (GPR1 [17]; [20]): inhibition of cyclic adenosine monophosphate (cAMP) accumulation
p42-p44 MAP kinases phosphorylation on GPR1 activation (GPR1 [17]; [20]): phosphorylation of the p42-p44 MAP kinases
intracellular calcium release on GPR1 activation (GPR1 [17]): intracellular calcium release
binding affinities for CMKLR1 and GPR1 [18]: similar
effect on forskolin-induced cAMP release (GPR1 [19]): suppressed forskolin-induced cAMP release
